Measured values as given in publication PMC9958447 (Heliyon, 2023).
“Also recorded” adds a separate entry of the source.

How the values were obtained:
[1] = tested on: zc4h2 KO zebrafish larvae; test: Heartbeat / cardiotoxicity in zc4h2 KO zebrafish larvae; assay type: in vivo, zebrafish (Danio rerio); settings: for cardiotoxicity: zebrafish larvae, judged from heartbeat
[2] = tested on: PTZ-induced larvae of zebrafish; test: Behavioural assessment in PTZ-induced epilepsy zebrafish larvae; assay type: in vivo, zebrafish (Danio rerio)
[3] = tested on: wild-type (WT) zebrafish embryos; test: Toxicity profiling of embryo zebrafish; assay type: in vivo, zebrafish (Danio rerio)
Method in brief: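 Wild-type embryos were exposed from 5 hpf to the test compound at 0, 4.29, 8.58, 12.86, 17.15 and 21.44 μM, serially diluted from a 1 mM DMSO stock. Triplicates had 10 embryos each (n = 30). Mortality was scored daily, with LC50 at 72 hpf. Spontaneous coils were counted for 1 min at 24 hpf after 5 min habituation. Percent hatched was scored at 72 hpf. Data are mean ± SEM, analysed by one-way ANOVA with Tukey.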

[4] = cited from earlier work
[5] = tested on: zebrafish larvae; settings: cited from earlier work
[6] = 2.5 mM PTZ, 5 dpf larvae, 8.58 μM compound 8 or 100 μM VPA, 1 h
[7] = 2.5 mM PTZ, 5 dpf larvae, 8.58 μM compound 8 or 100 μM VPA, 1 h, vs PTZ group
[8] = 2.5 mM PTZ alone vs control, 5 dpf larvae

SMILES: O=C(/C=C/c1cc(F)cc(F)c1)c1ccc[nH]1 [Compound 8, (E)-3-(3,5-difluorophenyl)-1-(1H-pyrrol-2-yl)prop-2-en-1-one]
- heartbeat (heartbeats/min) ([1]; 5 dpf larvae, 2 h incubation, vs control groups): no significant difference
- cardiotoxicity [1]: no cardiotoxic effects
- cardiotoxicity ([1]; listed as compound 8): no cardiotoxic effect; also recorded: no potential cardiotoxicity
- distance spent in the inner area (thigmotaxis) [2, 6]: significantly increased
- total duration of freezing [2, 6]: increased
- average velocity (average speed travelled) [2, 7]: significant decrease
- number of freezing count [2, 7]: significant reduction
- total velocity (total speed travelled) [2, 7]: significant decrease
- convulsive behaviour ([2]; PTZ-induced larvae): effective in reducing
- mortality at the beginning of the observation period ([3]; 21.44 μM, 24 hpf): lethal
- spontaneous tail coiling (STC) ([3]; >12.86 μM, 24 hpf): no tail movement
- optimal safe concentration ([3]; chosen from all toxicological parameters): 8.58 µM
- cumulative mortality rate ([3]; exposure of 12.86 μM or more, 24–72 hpf): > 80%
- mortality compared to the control group ([3]; exposure up to 8.58 μM): no significant difference
- spontaneous tail coiling (STC) compared to control ([3]; from 8.58 μM, 24 hpf): significant decrease
- hatching rate ([3]; from 12.86 μM, 72 hpf): decreased significantly

SMILES: O=c1onc(-c2cccs2)n1Cc1ccc(F)cc1Cl [GM90432, 4-(2-chloro-4-fluorobenzyl)-3-(2-thienyl)-1,2,4-oxadiazol-5(4H)-one]
- blood-brain barrier passage [4]: effectively cross the blood-brain barrier

SMILES: C1CCc2nnnn2CC1 [PTZ, pentylenetetrazol]
- distance and speed of zebrafish [2, 8]: significantly increased
- total number of freezes [2, 8]: significantly increased

SMILES: CCCC(CCC)C(=O)O [VPA, sodium valproate]
- distance spent in the inner area (thigmotaxis) [2, 6]: significantly increased
- total duration of freezing [2, 6]: without significant changes
- average velocity (average speed travelled) [2, 7]: significant decrease
- distance travelled (total and average) [2, 7]: significant decrease
- number of freezing count [2, 7]: significantly reduced
- total velocity (total speed travelled) [2, 7]: significant decrease

SMILES: CN1C(=O)CN=C(c2ccccc2)c2cc(Cl)ccc21 [diazepam]
- percentage of distance spent in the inner area [5]: significantly increased
